High-throughput results: PubChem BioAssay, several laboratories
AP ELISA ortho = alternative complement pathway inhibitors, primary screen, biochemical, ELISA, human serum, orthogonally pooled compounds. inhibition, % at 5 µM. AID 1235, 2008. LPS-coated ELISA, C3 deposition; tested in compound mixtures. hit rate 0.08% among 62,000;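 active means inhibition above 30% in each of the two pooled mixtures holding the compound, so the lower value exceeds 30%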;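 further: 0% = serum in Mg-EGTA without compound and 100% = EDTA serum blank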
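Assay system: human serum alternative complement pathway, C3 deposition on LPS-coated wells; Dosing: 5 µM per compound in ten-compound mixtures; Detection: Anti-C3 ELISA, OD 450 nm; Buffer or medium: Mg2+-EGTA GVB++ buffer containing human serum at 1:15 dilution; Timing: 1 h at 37 °C; Replication: two different pools per compound.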
Cathepsin G inh = human cathepsin G inhibitors, primary screen, biochemical, pooled compound mixtures, AMC fluorescence; P08311; purified enzyme, AMC-tetrapeptide fluorescence; inhibition, % at 5 µM (by protocol); hit rate 0.2% among 62,000; AID 581, 2007;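 active means inhibition above 20% in each of the two mixture wells holding the compound; inactive means inhibition of 20% or less in either well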;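 further: 0% = enzyme control without mixture and 100% = blank lacking enzyme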
FXIIa mix inh = human factor XIIa inhibitors, primary screen, biochemical, pooled compound mixtures, fluorogenic substrate. Coagulation factor XII (Homo sapiens), P00748. purified FXIIa. inhibition, % at 5 µM. hit rate 0.2% among 62,000. AID 684, 2007;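 further: 0% = enzyme without compound and 100% = no enzyme blank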
C1s block = complement C1s protease inhibitors, primary screen, biochemical, 10-compound mixtures. Complement C1s subcomponent (Homo sapiens), P09871. purified C1s, fluorogenic AMC substrate, pooled mixtures. mean inhibition % of two 10-compound mixtures (active compounds read high), % at 5 µM (by protocol). hit rate 0.16% among 62,000. AID 538, 2006;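 active means inhibition above 20% in each of the two 10-compound mixture wells holding the compound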;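 further: 0% = enzyme wells lacking compound mixture and 100% = no-enzyme blank wells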
FXIa mix inh = FXIa protease inhibitors in compound pools, primary screen, biochemical, 10-compound mixtures; purified FXIa, fluorogenic substrate, pooled mixtures; inhibition, % at 5 µM; hit rate 0.19% among 62,000; AID 680, 2007;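 further: each value is inhibition by a whole ten-compound pool holding the compound; 0% = enzyme with no mixture and 100% = wells lacking enzyme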
Target sequence (P03951 19-387 limits assumed): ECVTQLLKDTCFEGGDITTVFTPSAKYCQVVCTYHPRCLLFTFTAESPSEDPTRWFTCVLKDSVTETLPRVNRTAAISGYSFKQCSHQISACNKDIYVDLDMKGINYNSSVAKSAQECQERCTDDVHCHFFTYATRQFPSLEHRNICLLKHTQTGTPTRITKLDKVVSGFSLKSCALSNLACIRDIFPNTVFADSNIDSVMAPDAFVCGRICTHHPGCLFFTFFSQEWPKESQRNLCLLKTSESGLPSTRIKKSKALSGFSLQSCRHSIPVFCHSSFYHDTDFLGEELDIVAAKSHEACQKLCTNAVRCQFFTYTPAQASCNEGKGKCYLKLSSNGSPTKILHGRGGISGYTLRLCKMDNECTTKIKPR
Target sequence (P03951 388-625 limits assumed): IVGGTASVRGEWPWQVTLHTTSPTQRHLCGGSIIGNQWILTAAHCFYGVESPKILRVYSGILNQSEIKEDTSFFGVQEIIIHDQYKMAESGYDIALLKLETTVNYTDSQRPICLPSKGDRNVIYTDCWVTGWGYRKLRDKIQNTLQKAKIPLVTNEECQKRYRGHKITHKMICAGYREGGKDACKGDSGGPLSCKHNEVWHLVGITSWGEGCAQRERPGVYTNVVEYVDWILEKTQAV
WNV NS2B-NS3 inh = inhibitors of WNV NS2B-NS3 protease, primary screen, biochemical, fluorogenic substrate | hit rate 0.18% among 65,000 | z-score (no concentration beside the values) | fluorogenic substrate Ex360/Em465; active compounds read low | AID 577, 2007; in the data active means z-score below about -3
Active calls of the source: *; . = no result shown. Sampled rows, rich in hits. Any-hit rate of the full collection: about 0.85%. Unless noted, no stated cut-off is given here; in the data, active means inhibition above about 20% (passing the limit was not always enough); inactive means the rest.

SMILES | AP ELISA ortho | Cathepsin G inh | FXIIa mix inh | C1s block | FXIa mix inh | WNV NS2B-NS3 inh
O=C1CCCC(O)=C1C1C2=C(CCCC2=O)Oc2ccccc21 (stereo not given) | -3 | -2 | 5 | -3 | 9 | 1.5
O=C(NCc1ccccn1)C1CCN(S(=O)(=O)c2ccccc2)CC1 | 11 | 10 | 2 | 18 | 9 | -1.3
CC12CCC(C(=O)NCC3CCCO3)(OC1=O)C2(C)C (stereo not given) | 9 | 43 | 4 | 45 | 42* | -0.82
COc1ccccc1-c1cc(C(=O)NC(C)c2ccccc2)no1 (stereo not given) | 13 | 33* | -3 | 7 | 9 | -0.89
CCOc1ccc(OCC)c(N=c2oc3c(C)ncc(CO)c3cc2C(N)=O)c1 | 84* | 7 | 3 | 11 | 6 | -0.39
O=C(c1ccco1)N1CCN(S(=O)(=O)c2ccc(S(=O)(=O)NC3CCCC3)cc2)CC1 | 5 | 9 | 5 | 7 | 3 | 0.52
COc1ccc(S(=O)(=O)n2nc(-c3cc(OC)c(OC)c(OC)c3)cc2N)cc1OC | 25 | 1 | 21* | 5 | 6 | -1.1
CCCCn1c(-c2cc(Cl)ccc2OC)n[nH]c1=S | -2 | 10 | 3 | 43* | 7 | 1.3
O=C(COc1ccc(Cl)cc1)OCC(=O)N1CCCC1 | -4 | -1 | 2 | -2 | 7 | -0.07
O=C(O)C1C2CCC(C2)C1C(=O)NCCCn1ccnc1 (stereo not given) | -3 | -6 | 9 | -7 | 4 | 1
COc1cccc(NC(=O)Cc2ccccc2)c1 | -11 | -13 | 11 | -13 | -1 | 1
CCN(Cc1ccccc1)C(=O)CCCOc1ccccc1 | -8 | 20 | 12 | 22 | 11 | -0.72
COc1cc(C2CC(C(F)(F)F)n3ncc(C(=O)O)c3N2)cc(OC)c1OC (stereo not given) | . | . | . | . | . | -5.8*
CCOC(=O)/C(C#N)=C1/C=C(C)NC(c2ccccc2O)=N1 | -15 | -9 | 6 | -9 | 4 | 1.4
CC(=O)N=c1c(C#N)cc2c(=O)n3cccc(C)c3nc2n1CC(C)C | -2 | -14 | -16 | -115 | -23 | 1.4
Clc1cccc(Cl)c1COc1ccccn1 | -11 | -6 | 30* | -4 | 3 | 0.79
CCCNC(=O)CC(NS(=O)(=O)c1ccc(Cl)cc1)c1ccco1 (stereo not given) | 10 | 9 | 4 | -9 | -5 | 0.7
CCC1(C)C2(C#N)C(N)=NC(OC)(OC)C12C#N (stereo not given) | 32* | 8 | -20 | 13 | 3 | -0.19
CCCCNC(=O)CN1C(=O)C(CC)Oc2ccc(Cl)cc21 (stereo not given) | 7 | 9 | 20* | -9 | 4 | 0.62
Cc1ccc(NC(=O)c2nnn(-c3cc(C)cc(C)c3)c2N)cc1 | 11 | 38 | -2 | 1 | 25 | 1.2
CCn1c(O)c(C=NCCN2CCOCC2)sc1=S | 5 | 0 | 1 | -9 | 7 | -4.5*
Cc1c(NC(=O)c2noc3c2CCc2ccccc2-3)c(=O)n(-c2ccccc2)n1C | 12 | 41 | -2 | 6 | 14 | -0.05
COc1cc2nc(-c3cccs3)oc(=O)c2cc1OC | 22 | 22* | 4 | 11 | 7 | -0.74
O=C(CN1C(=O)NC2(CCCCCCC2)C1=O)N1CCOCC1 | 39* | -1 | -19 | -78 | -12 | -0.48
CCCc1cc(=O)[nH]c(SCC(=O)N2CCN(c3ccc(F)cc3)CC2)n1 | 13 | 7 | 1 | 10 | -5 | -0.82
SMILES | AP ELISA ortho | Cathepsin G inh | FXIIa mix inh | C1s block | FXIa mix inh | WNV NS2B-NS3 inh
COc1cccc(-c2cc(C(=O)NCCc3ccccc3)no2)c1 | 7 | 22* | 1 | 16 | 4 | -0.99
O=C1CC(N2CCC(O)(c3ccc(Cl)cc3)CC2)C(=O)N1 (stereo not given) | 13 | 7 | 2 | 2 | 7 | -0.53
Cc1cc(C#N)c(C)n1-c1cc(C(F)(F)F)ccc1N1CCOCC1 | -1 | -3 | 11 | 3 | 1 | 1.7
Cc1ccc(NC(=O)COC(=O)c2ccc3c(c2)NC(=O)C2CCCN32)cc1C (stereo not given) | 4 | 9 | 9 | -4 | 4 | -1.1
CCOC(=O)CSc1nnc(CNC(=O)c2cccs2)n1CCc1ccccc1 | 6 | 9 | 6 | 11 | 7 | 0.41
CC(C)n1c(SCCCc2ccccc2)nc2c1c(=O)[nH]c(=O)n2C | 33* | 7 | 4 | 3 | -2 | -0.14
CCOC(=O)/C(C#N)=C1/C=CN(C)C(C)=N1 | 33* | 8 | -15 | 5 | 2 | -1.5
COc1ccc(N2CCN(C(=O)c3cn(C)c(=O)c4c3c3ccccc3n4C)CC2)cc1 | 8 | 10 | 7 | 4 | -3 | -3.8*
Cc1noc(NS(=O)(=O)c2ccc(NC(=O)CSc3nc4ccccc4s3)cc2)c1C | 6 | 32 | 2 | 13 | 52* | -0.1
COC(=O)c1ccc(C2C(C(=O)OCC(C)C)=C(C)N=C3SCCC(=O)N32)cc1 (stereo not given) | 2 | -2 | 9 | 2 | 29* | -0.18
O=C(CC(NS(=O)(=O)c1ccc(Cl)cc1)c1ccco1)NCc1ccco1 (stereo not given) | 10 | 10 | 70* | 15 | 4 | 2.4
CCC(C)(C)n1nnnc1C(c1ccc(OC)c(OC)c1)N1CCN(c2ccc(F)cc2)CC1 (stereo not given) | 5 | -2 | 48* | 2 | 13 | 0.42
COc1cc(OC)cc(C(=O)Nc2ccc(-n3cnnn3)c(C)c2)c1 | -10 | -14 | 3 | -25 | -3 | 2.4
CCCOc1ccc(N2C(=O)CC(N3CCN(c4ccccc4OC)CC3)C2=O)cc1 (stereo not given) | 13 | 4 | 0 | -4 | 5 | 1.3
Cc1cc(C)c2c(CC(=O)NCc3ccco3)coc2c1 | 3 | 10 | 2 | 21* | 7 | -0.3
COc1ccc(-c2cc(C(=O)NCc3ccc(Cl)cc3)no2)cc1OC | 7 | 55* | 9 | 7 | 14 | 0.24
CCn1cc(C2=NOC(C(=O)Nc3cccc(C(C)=O)c3)C2)c(C)n1 (stereo not given) | 17 | -12 | 5 | -189 | 8 | -0.7
O=C(NCc1ccccn1)C1CCC(=O)N1C1CCCC1 (stereo not given) | 7 | -3 | 19 | -3 | 1 | 1
Cc1ccc(N2CC(c3nc4ccccc4[nH]3)CC2=O)c(C)c1 (stereo not given) | 11 | -3 | -6 | -6 | 9 | -0.07
CCN(Cc1ccccc1)C(=O)c1ccccc1C | 20 | 8 | 12 | 10 | 5 | -3.5*
C=CCn1c(SCc2ccccc2C#N)nnc1-c1ccccc1O | 10 | 12 | 3 | 16 | 4 | -1.4
